Compound activity from PubChem BioAssay.
Hits are enriched below; roughly 1.5% of the tested compounds scored in any of these assays.
CAL PDZ FP-1: blocks peptide binding to human CAL PDZ domain | inhibition, % at 20 µM | purified CAL PDZ, TMR-peptide fluorescence polarization, 1 h | AID 504414 | 330,000 compounds, 0.02% hits | Q9HD26;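 active means highest replicate inhibition of at least 40%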;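 further: plate controls were DMSO neutral control wells for no effect and unlabeled competitor peptide control wells for full effect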
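System: purified tagged CAL PDZ domain construct (CerCALP). Schedule: 1 h incubation at room temperature before polarization reading. Medium: 25 mM sodium phosphate pH 7.4, 150 mM NaCl, TCEP, IgG, Thesit. Read-out: percent inhibition from loss of millipolarization. Measured by: FP readout, S and P plane fluorescence. Probe or stimulus: fluorescent TMR peptide probe.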
LANA DNA inh: KSHV C-LANA DNA binding inhibition | MBP-C-LANA/FAM-LBS DNA binding, fluorescence polarization | inhibition, % at 9 µM | 340,000 compounds, 0.078% hits | AID 504423;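 active means highest replicate inhibition at or above 60% at 9 µM, even if other replicates fall short; inactive means all replicates below 60% inhibition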;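 further: 0% = neutral control wells and 100% = 4 µM acridine orange control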
LANA-H2B inh: blocks KSHV LANA binding to histone H2A/H2B; Q9QR71; cell-free LANA-H2A/H2B peptide, fluorescence polarization; inhibition, % (no concentration beside the values); 320,000 compounds, 0.6% hits; AID 2629; in the data active means inhibition mostly above about 10%, no sharp cut-off; inactive means mostly below about 6.7%
Keap1-Nrf2 PPI: Keap1-Nrf2 (human) interaction inhibition; 340,000 compounds, 0.15% hits; AID 504523; Keap1 Kelch-Nrf2 peptide fluorescence polarization, 1536-well; inhibition, % at 9.4 µM; in the data active means inhibition above about 12%;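 further: human Keap1 Kelch domain with fluorescein labeled Nrf2 9mer peptide probe; 0% = neutral control wells and 100% = peptide positive control; higher means more block of Keap1 binding to Nrf2 peptide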
Target sequence (Q14145 whole entry, looked up, the tested form may be a part): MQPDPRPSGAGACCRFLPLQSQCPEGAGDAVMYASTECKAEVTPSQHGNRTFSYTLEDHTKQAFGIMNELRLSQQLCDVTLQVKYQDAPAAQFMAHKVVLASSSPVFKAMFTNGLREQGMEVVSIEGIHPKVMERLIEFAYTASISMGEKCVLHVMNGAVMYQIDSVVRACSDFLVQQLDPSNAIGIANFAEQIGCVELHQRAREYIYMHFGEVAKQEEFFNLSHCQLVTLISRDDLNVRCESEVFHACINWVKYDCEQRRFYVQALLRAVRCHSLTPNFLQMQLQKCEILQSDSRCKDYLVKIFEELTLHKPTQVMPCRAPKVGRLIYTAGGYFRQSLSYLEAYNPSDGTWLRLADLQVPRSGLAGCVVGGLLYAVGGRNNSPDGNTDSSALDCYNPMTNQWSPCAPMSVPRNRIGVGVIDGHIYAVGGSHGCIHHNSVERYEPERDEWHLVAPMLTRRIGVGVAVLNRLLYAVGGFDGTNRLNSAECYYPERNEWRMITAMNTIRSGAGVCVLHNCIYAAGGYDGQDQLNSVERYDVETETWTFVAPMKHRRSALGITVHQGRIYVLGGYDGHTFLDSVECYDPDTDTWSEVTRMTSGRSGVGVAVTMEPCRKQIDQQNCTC
CaV13 FRET inh: Disruptors of the CACNA1D IQ motif to Ca2+-dependent inactivation inhibitor domain association, primary screening, Förster resonance energy transfer in intact living … | AID 743397 | 340,000 compounds, 0.098% hits | HEK cells, CFP/YFP FRET ICDI-IQ, plate reader, 10 min; percent FRET-ratio fall versus neutral wells | inhibition, % at 12.3 µM;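 active means mean replicate inhibition of at least 30% and at least 1% of replicates passing that level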;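 further: 0% = median of the neutral control wells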
CAL PDZ FP-2: blocks peptide binding to the human CAL PDZ domain. Q9HD26. purified CAL PDZ, TMR-peptide fluorescence polarization, 1 h. inhibition, % at 24.9 µM. 300,000 compounds, 0.92% hits. AID 602252;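 active means mean inhibition of at least 30% with at least half of replicates also reaching 30%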;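 further: 0% = DMSO neutral control and 100% = excess unlabeled competitor peptide PRC23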
* = called active by the depositor; · = no result given; + = active, no number.

SMILES | CAL PDZ FP-1 | LANA DNA inh | LANA-H2B inh | Keap1-Nrf2 PPI | CaV13 FRET inh | CAL PDZ FP-2
CC(=O)N(Cc1ccccc1)c1nccs1 | · | · | · | · | -12 | ·
Cc1ccccc1Nc1nc(N)nc(CN2C(=O)NC3(CCCCC3C)C2=O)n1 (centres undefined) | -1 | -2 | 2 | -2 | -5 | 50*
S=C(NCC1CCCO1)N1CCN(c2ccccc2)CC1 (centres undefined) | -1 | 1 | -1 | -6 | -11 | 3
COc1ccc(S(=O)(=O)N2CCC(C(=O)NN3CCCCC3)CC2)cc1OC | -1 | -1 | 7 | -1 | -14 | -5
Cc1ccc(C(=O)CSc2nc3cccnc3n2C)cc1 | -1 | 1 | -6 | -10 | -4 | 5
COc1ccc(CCNC(=O)c2c(N)no[n+]2[O-])cc1OC | 1 | 80* | 6 | 0 | -20 | -2
CC(=O)c1ccc(NC(=O)CSc2ccc(-c3ccc(-n4cccn4)cc3)nn2)cc1 | -1 | -1 | -3 | 4 | -14 | ·
Cc1oc2c(C)c3oc(=O)c(CCC(=O)N4C[C@H]5C[C@@H](C4)c4cccc(=O)n4C5)c(C)c3cc2c1C | -5 | -2 | 35* | -2 | · | -9
C=CCN1[C@@H](C)[C@H](c2ccccc2)Oc2cccc(NCCc3ccccc3)c2S1(=O)=O | · | · | · | · | -5 | ·
Cc1ccc(/C=C2\C(=N)N3N=C(CC(=O)N4CCOCC4)SC3=NC2=O)o1 | -3 | 3 | 18* | -3 | -7 | 0
Cc1nc2cc[nH]n2c(=O)c1CCc1ccccc1 | · | · | · | · | -9 | ·
CN(c1ccc(NC(=O)CCc2c[nH]c3ccccc23)cc1)c1ccccn1 | · | · | · | · | -11 | ·
CCOCCCNC(=O)CN1C(=O)/C(=C/c2ccccc2C)Sc2ccccc21 | -1 | 1 | 1 | -6 | -18 | 31*
CN(C)CCNC(=O)C(=O)Nc1cc2c3c(c1)CCN3C(=O)CC2 | -2 | 0 | 17* | -3 | -4 | -4
CC1=CC(C)(C)Nc2ccc(OC(=O)CN3C(=O)c4ccccc4C3=O)cc21 | 0 | 1 | -1 | -1 | -4 | -5
COc1ccccc1N(CC(=O)N1CCN(c2ccc(F)cc2)CC1)S(=O)(=O)c1ccc(C)cc1 | -2 | 0 | -3 | -7 | -6 | 55*
C=CCn1c(NC(=O)c2ccco2)nc2ccccc21 | 61* | 0 | 1 | 0 | -9 | 94*
COc1ccc(CCNC(=O)c2cc3c(F)cccc3s2)cc1OC | -2 | 2 | -1 | 3 | -4 | 70*
CCc1cc(C(=O)N2CCN(S(=O)(=O)c3cc(C)ccc3C)CC2)sc1C | -2 | 2 | 11 | 4 | -6 | 1
O=C(O)C1CSC(c2ccc(O)c([N+](=O)[O-])c2)N1 (centres undefined) | 0 | 1 | · | -1 | 7 | 2
NC(=O)c1ccc(NC(=O)COC(=O)C2CCN(S(=O)(=O)c3cccs3)CC2)cc1 | 0 | 1 | -3 | -5 | -6 | 130*
CCOC(=O)c1c(NC(=O)CSc2nnc(-c3ccccc3)n2CC)sc(C(C)=O)c1C | -5 | 0 | 23* | -1 | -7 | -4
CCOc1ccc(NC(=O)C23CC4CC(C2)CC(c2ccccc2)(C4)C3)cc1 | 0 | 2 | 14* | -2 | -5 | -3
COC(=O)[C@H](CC(C)C)N1Cc2cc(OC)cc(OC)c2-c2ccccc2S1(=O)=O | 0 | 2 | · | 2 | -4 | 51*
COc1ccccc1NC(=O)COC(=O)C12CC3CC(CC(Cl)(C3)C1)C2 | -2 | -1 | 0 | 1 | -17 | ·
SMILES | CAL PDZ FP-1 | LANA DNA inh | LANA-H2B inh | Keap1-Nrf2 PPI | CaV13 FRET inh | CAL PDZ FP-2
Nc1[nH]c(C(=O)c2ccccc2)c(-c2ccccc2Br)c1C(=O)c1cccs1 | · | · | · | · | -20 | ·
O=C1c2cccc3c(N4CCCCC4)ccc(c23)C(=O)N1CCO | -2 | 28 | 49* | 7 | -21 | -5
CC(=O)N1CCC(N2CCN(c3ccccc3F)CC2)CC1 | -1 | 0 | 17* | -4 | -6 | ·
CC(=O)Oc1ccc(N2C(=O)C3C4C=CC(C5CC45)C3C2=O)cc1[N+](=O)[O-] (centres undefined) | 0 | 0 | 3 | 0 | -18 | -1
CCOCCCNC(=S)N1CCCN(c2nc3cc(C)c(C)cc3cc2C#N)CC1 | -1 | 0 | 5 | -1 | 94* | ·
CCCN1C(=O)c2cc(C(=O)NC3CCCCCC3)ccc2C1O (centres undefined) | -1 | 0 | 0 | 5 | -2 | -6
C[C@H]1c2cccc(O)c2C(O)=C2C(=O)[C@]3(O)C(O)=C(C(N)=O)C(=O)[C@@H](N(C)C)C3[C@@H](O)C21 (some centres undefined) | -1 | -1 | 0 | 3 | -6 | -5
O=C(CCCNC(=O)/C(=C/c1ccccc1F)NC(=O)c1ccccc1)OCc1ccccc1 | -2 | -1 | -1 | 0 | -2 | -2
CC(=O)NNc1cc(N2CCOCC2)nc(N2CCOCC2)n1 | 0 | -3 | -3 | -53 | + | 8
COc1ccccc1NC(=O)C(=O)N/N=C(\C)CC(=O)Nc1ccccc1C(F)(F)F | 0 | 0 | 1 | -5 | -5 | 44*
C#CCN(Cc1cccc(F)c1)C(=O)c1nnc2c3cc(F)ccc3n(S(=O)(=O)c3ccc(OC)cc3)c2n1 | · | · | · | · | -3 | ·
COc1cccc(-c2ccc3c(c2)[C@@H]2C[C@H]4[C@@H](CN2CC3)[C@H](C)ON4C)c1 | · | · | · | · | -5 | ·
CCOc1ccc2nc(NCCNC(=O)CC)c(C#N)cc2c1 | 0 | 1 | 5 | -1 | 33* | -1
Cc1ccc(S(=O)(=O)Cc2cc(F)c([N+](=O)[O-])cc2[N+](=O)[O-])cc1 | -1 | 1 | 0 | 0 | · | 47*
S=C(Nc1ccc(-c2nc3ccccc3[nH]2)cc1)Nc1cccnc1 | -2 | 2 | -6 | 6 | -6 | 43*
CC(C)=C(NC(=O)c1ccccc1Br)C(=O)NCCc1nc2ccccc2[nH]1 | -1 | 0 | 4 | 1 | -3 | -3
C=C(C)CNC(=S)N/N=C/C1=CCC2CC1C2(C)C (centres undefined) | 0 | 2 | 0 | 1 | -5 | 49*
O=C1OC(/C=C/c2ccc(Cl)cc2Cl)=NC/1=C\c1cccs1 | -3 | 3 | -1 | 4 | -3 | -2
COc1ccc(OCCC(=O)OCC(=O)NCc2ccc(F)cc2)cc1 | -2 | 0 | 3 | 0 | -3 | 47*
Cc1ccc(C(=O)OCC(=O)Nc2cccc(S(=O)(=O)NC3=NCCCCC3)c2)c(C)c1 | 0 | 3 | 0 | -7 | -2 | -4
O=C1c2ccccc2NC(c2cn[nH]c2-c2ccccc2)N1O (centres undefined) | 0 | -1 | -13 | 4 | -4 | -4
Cc1nn(-c2ccccc2)c2[nH]c(=O)c(CNc3ccc(N4CCOCC4)cc3)cc12 | -7 | -1 | -1 | -5 | · | -10
